We go through 12 compounds from paper PMC12207910 (European journal of pharmaceutical sciences : official …, 2024).

Read-outs that look alike come from different tables or passages of the source. Non-standard residues stand in square brackets, D forms with d. Residues, ends and D or L forms follow the SMILES beside them. Dip = N[C@H](C(=O)O)C(c1ccccc1)c1ccccc1; hArg = N=C(N)NCCCC[C@H](N)C(=O)O; Agp = N=C(N)NC[C@H](N)C(=O)O

The subject of data set [1] is human red blood cells (hRBC). As to the kind of experiment: Hemolytic activity. Conditions: concentration at which 50% hemolysis was observed. It is filed as cell-based.
The subject of data set [2] is E. coli (ATCC BAA-2452). It is filed as cell-based, Escherichia coli. The note with it: E. coli (ATCC BAA-2452).
Data set [3] concerns E. coli (ATCC BAA-2452) biofilm. As to the kind of experiment: Antibiofilm activity, XTT assay. It is filed as cell-based, Escherichia coli. The method in brief: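 Bacterial suspensions at 5×10^5 CFU/mL in MH broth were grown 24 h at 37 °C to form biofilms, then washed twice with PBS. […] Biofilms were rewashed, then given XTT plus phenazine methosulfate for 1 h in the dark at 37 °C, and A492 was read. Percentage decrease versus untreated wells; triplicate, run twice.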

Data set [4] deals with E. coli (ATCC 25922) and E. coli (ATCC BAA-2452). In words: Resistance development study, repeated exposure. The note with it: E. coli strains; 18 exposures. It is filed as cell-based.
In data set [5] the test system is S. aureus (ATCC 29213). Conditions: highest MIC of three independent experiments.
Data set [6] deals with P. aeruginosa (ATCC 27883). The note with it: highest MIC of three independent experiments.
Data set [7] concerns E. coli (ATCC 25922). Conditions: highest MIC of three independent experiments.
Data set [8] concerns Escherichia coli (ATCC BAA-2452), NDM-1.
For data set [9], the system named is Klebsiella pneumonia (ATCC 13883).
Data set [10] has as its system Klebsiella pneumonia (ATCC BAA-2470), carbapenem resistant. Conditions: Carbapenem resistant strain.
Data set [11] relates to Acinetobacter baumannii (ATCC BAA1605), ciprofloxacin resistant. Conditions: Ciprofloxacin resistant strain.
Data set [12] deals with Pseudomonas aeruginosa (ATCC 10145).
In data set [13] the test system is Pseudomonas aeruginosa (ATCC BAA-1744), imipenem resistant. The note with it: Imipenem resistant strain.
Data set [14] has as its system MRSA (ATCC BAA-1556). Conditions: cited from earlier work.
The test system of data set [15] is S. aureus (ATCC 29213). The note with it: cited from earlier work.
For data set [16], the system named is P. aeruginosa (ATCC 27883). The note with it: cited from earlier work.
The subject of data set [17] is E. coli (ATCC 25922). Conditions: cited from earlier work.
Data set [18] relates to human red blood cells (hRBC). Conditions: cited from earlier work.

As to `N=C(N)NCCC[C@@H]1NC(=O)[C@H](CCCNC(=N)N)NC(=O)[C@H](CCCNC(=N)N)NC(=O)[C@H](C(c2ccccc2)c2ccccc2)NC(=O)[C@H](C(c2ccccc2)c2ccccc2)NC(=O)[C@H](Cc2c[nH]c3ccccc23)NC1=O` [1a, c[Arg-Arg-Arg-Trp-Dip-Dip]] (cyclo([Dip][Dip]RRRW)), the 50% haemolytic concentration (HC50) in [1] amounted to 50 µg/mL.
On the same count and under the same terms, to `N=C(N)NCCC[C@@H]1NC(=O)[C@H](CCCNC(=N)N)NC(=O)[C@H](C(c2ccccc2)c2ccccc2)NC(=O)[C@H](Cc2c[nH]c3ccccc23)NC(=O)[C@H](C(c2ccccc2)c2ccccc2)NC(=O)[C@H](CCCNC(=N)N)NC1=O` [1b, c[Arg-Arg-Arg-Dip-Trp-Dip]] (cyclo([Dip]RRR[Dip]W)) belongs 75 µg/mL; to `N=C(N)NCCC[C@@H]1NC(=O)[C@H](CCCNC(=N)N)NC(=O)[C@H](Cc2c[nH]c3ccccc23)NC(=O)[C@H](C(c2ccccc2)c2ccccc2)NC(=O)[C@H](C(c2ccccc2)c2ccccc2)NC(=O)[C@H](CCCNC(=N)N)NC1=O` [1c, c[Arg-Arg-Arg-Dip-Dip-Trp]] (cyclo([Dip][Dip]WRRR)), 65 µg/mL; to `N=C(N)NCCC[C@@H]1NC(=O)[C@H](CCCNC(=N)N)NC(=O)[C@H](CCCNC(=N)N)NC(=O)[C@H](C(c2ccccc2)c2ccccc2)NC(=O)[C@H](C(c2ccccc2)c2ccccc2)NC(=O)[C@H](Cc2c[nH]c3ccccc23)NC(=O)[C@H](CCCNC(=N)N)NC1=O` [3a, c[Arg-Arg-Arg-Arg-Trp-Dip-Dip]] (cyclo([Dip][Dip]RRRRW)), 85 µg/mL.
In data set [1], `N=C(N)NCCC[C@@H]1NC(=O)[C@H](CCCNC(=N)N)NC(=O)[C@H](Cc2c[nH]c3ccccc23)NC(=O)[C@H](C(c2ccccc2)c2ccccc2)NC(=O)[C@H](C(c2ccccc2)c2ccccc2)NC(=O)[C@H](CCCNC(=N)N)NC(=O)[C@H](CCCNC(=N)N)NC1=O` [3c, c[Arg-Arg-Arg-Arg-Dip-Dip-Trp]] (cyclo([Dip][Dip]WRRRR)) showed a concentration for 50% haemolysis (HC50) of 100 µg/mL.
For the compound `N=C(N)NCCC[C@@H]1NC(=O)[C@H](CCCNC(=N)N)NC(=O)[C@H](CCCNC(=N)N)NC(=O)[C@H](Cc2c[nH]c3ccccc23)NC(=O)[C@H](C(c2ccccc2)c2ccccc2)NC(=O)[C@H](Cc2c[nH]c3ccccc23)NC(=O)[C@H](CCCNC(=N)N)NC1=O` [5a, c[Arg-Arg-Arg-Arg-Trp-Dip-Trp]] (cyclo([Dip]WRRRRW)), the concentration for 50% haemolysis (HC50) in [1] is 220 µg/mL.
The compound `CC(C)C[C@@H]1NC(=O)[C@H](C(c2ccccc2)c2ccccc2)NC(=O)[C@H](CCCNC(=N)N)NC(=O)[C@H](CCCNC(=N)N)NC(=O)[C@H](CCCNC(=N)N)NC(=O)[C@H](CCCNC(=N)N)NC(=O)[C@H](C(c2ccccc2)c2ccccc2)NC1=O` [6a, c[Arg-Arg-Arg-Arg-Dip-Leu-Dip]] (cyclo([Dip]L[Dip]RRRR)) displayed an HC50 in data set [1] of 155 µg/mL.
Still for that read-out and setting: the figure for `N=C(N)NC[C@@H]1NC(=O)[C@H](CNC(=N)N)NC(=O)[C@H](CNC(=N)N)NC(=O)[C@H](C(c2ccccc2)c2ccccc2)NC(=O)[C@H](Cc2c[nH]c3ccccc23)NC(=O)[C@H](C(c2ccccc2)c2ccccc2)NC(=O)[C@H](CNC(=N)N)NC1=O` [7a, c[Agp-Agp-Agp-Agp-Dip-Trp-Dip]] (cyclo([Agp][Agp][Agp][Agp][Dip]W[Dip])) is 240 µg/mL; for `N=C(N)NCCCC[C@@H]1NC(=O)[C@H](CCCNC(=N)N)NC(=O)[C@H](CCCCNC(=N)N)NC(=O)[C@H](C(c2ccccc2)c2ccccc2)NC(=O)[C@H](Cc2c[nH]c3ccccc23)NC(=O)[C@H](C(c2ccccc2)c2ccccc2)NC(=O)[C@H](CCCNC(=N)N)NC1=O` [7c, c[hArg-Arg-hArg-Arg-Dip-Trp-Dip]] (cyclo([Dip]W[Dip][hArg]R[hArg]R)) it is 160 µg/mL.
As for Polymyxin B, the HC50 in [1] was >500 µg/mL. For the same compound, in [2] (CaCl2 2 mM), the “MIC CaCl2” value turned out to be 0.7 µg/mL. Further, the “MIC KCl” value in data set [2] (KCl […]) came out at 0.7 µg/mL. In addition, the “MIC Control” value in [2] (MH media without salt ions or serum) is 0.7 µg/mL. The “MIC MgCl2” value in [2] (MgCl2 1 mM) stood at 1.5 µg/mL. Also, the “MIC NH4Cl” value in data set [2] (NH4Cl 6 mM) turned out to be 0.7 µg/mL. Moreover, the “MIC NaCl” value in [2] (NaCl 150 mM) is 0.7 µg/mL. Besides, in data set [2] (fetal bovine serum 25%), the “MIC FBS (25%)” value was determined as 3.1 µg/mL. For the same compound, the “reduction in biofilm mass” value in [3] (at 2× the MIC) came to 61%; in [3] (at MIC) it was 46%. The “change in MIC after repeated exposure (resistance development)” value in data set [4] is given as “negligible changes in the MIC values”. For the same compound, in data set [5], the “MIC S. aureus (ATCC 29213)” value turned out to be 0.7 µg/mL. Also, the “MIC P. aeruginosa (ATCC 27883)” value in [6] worked out at 0.7 µg/mL. In addition, in data set [7], the “MIC E. coli (ATCC 25922)” value amounted to 0.7 µg/mL. The “MIC Escherichia coli (ATCC BAA-2452)” value in [8] is 0.7 µg/mL. Besides, in data set [9], the “MIC Klebsiella pneumonia (ATCC 13883)” value worked out at 6.2 µg/mL. Further, the “MIC Klebsiella pneumonia (ATCC BAA-2470)” value in data set [10] came to 1.5 µg/mL. Further, the “MIC Acinetobacter baumannii (ATCC BAA1605)” value in data set [11] turned out to be 0.7 µg/mL. In addition, the “MIC Pseudomonas aeruginosa (ATCC 10145)” value in [12] amounted to 0.7 µg/mL. In addition, in data set [13], the “MIC Pseudomonas aeruginosa (ATCC BAA-1744)” value was found to be 0.7 µg/mL.
Consider c[Arg-Arg-Arg-Arg-Nal-Nal-Nal] [8b], for which the “MIC MRSA (ATCC BAA-1556)” value in [14] was 3.1 µg/mL. In data set [15], the “MIC S. aureus (ATCC 29213)” value was 3.1 µg/mL. Also, in data set [16], the “MIC P. aeruginosa (ATCC 27883)” value is 12.5 µg/mL. Further, the “MIC E. coli (ATCC 25922)” value in data set [17] was 25 µg/mL. Further, the HC50 in data set [18] was 80 µg/mL.
cyclo(RRRR[Dip][Dip][Dip]) [8a]: in data set [14], the “MIC MRSA (ATCC BAA-1556)” value was 3.1 µg/mL. The “MIC S. aureus (ATCC 29213)” value in [15] is 3.1 µg/mL. Further, in data set [16], the “MIC P. aeruginosa (ATCC 27883)” value is 12.5 µg/mL. For the same compound, the “MIC E. coli (ATCC 25922)” value in data set [17] was 12.5 µg/mL. Moreover, the HC50 in [18] is 70 µg/mL.
